Screen size: about 2,500 compounds; about 460 (18%) were called active.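 Rule for the calls: active = mean activation above a cutoff of low control average plus 3 SD from the earlier screen (cut at about 12% in these data); inactive = the rest.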 Not all results are given here.

This test in a line: compound fluorescence interference without thin filaments, confirmation, artefact control for cardiac RTF calcium sensitizer project, biochemical (AID 504382). As to conditions: IANBD fluorescence interference counterscreen, buffer, EC20 Ca2+; at 7.2 µM; hits give high values; scaled: EC20 calcium 0, EC100 calcium 100. Summed up:
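Medium: MOPS buffer, 190 mM, with KCl, MgCl2, EGTA, NTA, DTT, pH 7.20; Dosing: one dose of 7.2 µM, 0.7% DMSO; Probe or stimulus: calcium at EC20 level, 0.472 mM final; Incubation: 15 min, 25 °C; Evaluation: compound fluorescence interference relative to control well signal range; Signal: fluorescence, 480/540 nm.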
(In general: The purpose of a counterscreen is to sort out artefacts and off-target activity.)
Take `O=C1/C(=C/c2cccnc2)SC(=S)N1N1CCOCC1`: the fluorescence artifact activation is 0.1% (inactive).

`COc1cc(OC)c(OC)cc1/C=C1/Cc2ccccc2C1=O`: the fluorescence artifact activation is -0.02% (inactive).

Take `O=C(NC(NC(=S)Nc1ccccc1C(=O)O)C(Cl)(Cl)Cl)c1ccco1` (stereo not drawn): the fluorescence artifact activation was 0% (inactive).

On to `O=C(/C=C/c1cn(CC(O)CN2CCCCC2)c2ccccc12)c1cccs1` (stereo not drawn), for which the fluorescence artifact activation is 14.5% (active).

On to `CC(C)NC(=O)C1CCCN(c2nnc(-n3cccc3)s2)C1` (stereo not drawn), for which the fluorescence artifact activation was 316% (active).

In the case of `Cn1cccc1/C=C1\SC(=S)N(NC(=O)c2ccccc2)C1=O`, the fluorescence artifact activation was 18.2% (active).

Turning to `O=C(NCc1cccc(F)c1)c1cccc2c1C(=O)c1ccc(N3CCCC3)cc1S2(=O)=O`, the fluorescence artifact activation was -0.02% (inactive).

As to `COc1ccc(C(=O)c2sc3nc(C)cc(-c4cccs4)c3c2N)cc1OC`, the fluorescence artifact activation is 0.66% (inactive).

Regarding `c1ccc2c(c1)CCCN2Cc1nnnn1CC1CCCO1` (stereo not drawn), the fluorescence artifact activation was 0.36% (inactive).

Regarding `COc1cc(/C=N/NC(=O)c2cc(-c3ccccc3Cl)nc3ccccc23)cc(OC)c1O`, the fluorescence artifact activation was 8.56% (inactive).

As for `COc1ccc(-c2cc(C(F)(F)F)c3c(N)c(C(=O)NCCSC)sc3n2)cc1`, the fluorescence artifact activation was 0.08% (inactive).

Regarding `CCCCN1C(=O)/C(=C/C=C2\Oc3ccccc3N2CC)SC1=S`, the fluorescence artifact activation is 16.6% (active).

`Cc1cc(/C=N/NC(N)=S)c(O)c(/C=N/NC(N)=S)c1`: the fluorescence artifact activation was 181% (active).

With `Cc1ccnc(N/C=C(\C#N)c2nc(-c3cccc(Br)c3)cs2)c1`, the fluorescence artifact activation is 5.15% (inactive).

Turning to `COc1ccc(/C=C2\Oc3cc(OCC(=O)N4CCC[C@H]4C(=O)O)ccc3C2=O)c(OC)c1`, the fluorescence artifact activation is 5.17% (inactive).

As for `Cc1ccc(N=C2NC(=O)/C(=C/c3cn(C)c4ccccc34)S2)cc1C`, the fluorescence artifact activation is 0% (inactive).

For `c1ccc(Cn2c(-c3ccccc3)nc3nc4ccccc4nc32)cc1`, the fluorescence artifact activation is 6.17% (inactive).

As to `CCC1OC23CCCCC2C(C#N)(C(=N)O3)C1(C#N)C#N` (stereo not drawn), the fluorescence artifact activation was 0.21% (inactive).

`N#C/C(=C\N1CCN(Cc2ccc3c(c2)OCO3)CC1)c1nc2ccccc2s1`: the fluorescence artifact activation was 7.04% (inactive).

As to `Cc1c(C)c2c(OCC(=O)N3CCC(O)CC3)cc3c(c2oc1=O)CCC(C)(C)O3`, the fluorescence artifact activation is -0.07% (inactive).

Regarding `Cc1c2ccccc2nc2c(F)c(N(C)C)c(F)c(F)c12`, the fluorescence artifact activation is 0.16% (inactive).

`O=C(Oc1cc2oc(=O)c3c(c2cc1Cl)CCCC3)c1cccs1`: the fluorescence artifact activation is 0.11% (inactive).

Take `O=C(CC1CCCC1)N1CCN(S(=O)(=O)c2ccccc2)CC1`: the fluorescence artifact activation is 0.13% (inactive).

For the molecule `Cc1ccc(NC(=O)COC(=O)c2csc3c2CCC(C)C3)cc1S(=O)(=O)N1CCCCC1` (stereo not drawn), the fluorescence artifact activation is 1.08% (inactive).

With `CS(=O)(=O)Nc1nc2n(n1)C(c1ccccc1)C=C(c1ccc(Br)cc1)N2` (stereo not drawn), the fluorescence artifact activation is 13% (active).

In the case of `CC1=Nc2ccccc2/C1=C/c1sc(=S)n(-c2cccc(C(=O)O)c2)c1O`, the fluorescence artifact activation is 0.55% (inactive).

In the case of `Cc1ccc(C2C(C#N)=C(N)SC(N)=C2C#N)cc1`, the fluorescence artifact activation is 0.33% (inactive).

For the molecule `CN1CC=C2C(C#N)=C(N)C(C#N)(C#N)C(CCc3ccccc3)C2C1` (stereo not drawn), the fluorescence artifact activation was 12.7% (active).

For the molecule `Cc1cc2c(cc1S(=O)(=O)CCC(=O)NCCc1ccccc1)OCC(=O)N2`, the fluorescence artifact activation was 11.3% (inactive).

On to `COC(=O)N/N=C/c1cccnc1`, for which the fluorescence artifact activation is 0.05% (inactive).

On to `COc1ccc(N=C(N)N=C(N)N)c(OC)c1`, for which the fluorescence artifact activation was 0% (inactive).

For the molecule `O=c1oc2ccccc2cc1-c1ccc(O)cc1O`, the fluorescence artifact activation is 30.6% (active).

In the case of `COc1ccc2nc3ccccc3nc2c1NC(=O)c1ccc(Cl)cc1Cl`, the fluorescence artifact activation is 0.06% (inactive).

On to `NS(=O)(=O)c1ccc(NCc2c(F)cccc2Cl)cc1`, for which the fluorescence artifact activation was 24.7% (active).

In the case of `Cc1cc(S(=O)(=O)Cc2noc(-c3c(C)noc3C)n2)c(C)cc1Cl`, the fluorescence artifact activation is -0.02% (inactive).

With `CCC(C)(C)n1nnnc1C(c1ccc(C)cc1)N1CCN(C(=O)c2ccco2)CC1` (stereo not drawn), the fluorescence artifact activation was 0.17% (inactive).

Consider `CC1CC(C)CN(C(=O)COC(=O)CCc2nc3ccccc3c(=O)[nH]2)C1` (stereo not drawn), for which the fluorescence artifact activation was -0.03% (inactive).

Regarding `O=C(CC1SC(N2CCCCC2)=NC1=O)Nc1ccc(C(=O)NCc2ccccc2)cc1` (stereo not drawn), the fluorescence artifact activation is 3.4% (inactive).

In the case of `CCOc1nc(OCC)c2[nH]c(C(=O)O)c(Br)c2n1`, the fluorescence artifact activation is 0.34% (inactive).

With `Cc1ccc(C)c(S(=O)(=O)N2CCCC2CNC(=O)C(=O)NC2CC2)c1` (stereo not drawn), the fluorescence artifact activation was 0.11% (inactive).

For `COCCn1c(-c2ccc(C)cc2)nc2oc3cc(OC)ccc3c(=O)c2c1=O`, the fluorescence artifact activation was 0.27% (inactive).

Turning to `Cc1ccccc1C(=O)c1cccn1CC(=O)NCCCN1CC(C)CC(C)C1` (stereo not drawn), the fluorescence artifact activation is 0.1% (inactive).

For the molecule `CCOC(=O)C1=C(C)NC(=O)/C1=C\N(C)C`, the fluorescence artifact activation was 0.04% (inactive).

Turning to `Brc1ccc(C2=CC(c3cccs3)n3ncnc3N2)cc1` (stereo not drawn), the fluorescence artifact activation was 0.13% (inactive).

Consider `COc1ccc(C2C(C#N)=C(N)N(c3cccnc3)C3=C2C(=O)CCC3)cc1Cn1cc([N+](=O)[O-])cn1` (stereo not drawn), for which the fluorescence artifact activation was 4.77% (inactive).

Take `Cc1ccc(C(=O)/C=C/c2cn(CC(O)CN3CCOCC3)c3ccccc23)cc1` (stereo not drawn): the fluorescence artifact activation was 0.01% (inactive).

Take `Cc1ccc(C(=O)NN2C(=O)/C(=C/c3cccn3C)SC2=S)cc1`: the fluorescence artifact activation was 4.27% (inactive).

`O=C(Nc1ccccc1OC(=O)c1ccccc1)c1ccccc1`: the fluorescence artifact activation was 45% (active).

For the molecule `CSCC(C)N1CCC(n2nccc2NC(=O)CCCc2ccccc2)CC1` (stereo not drawn), the fluorescence artifact activation was 26.2% (active).

Consider `COc1cccc(/C(O)=C/c2nc3ccc(C(=O)NCCc4cccc(C)c4)cc3[nH]c2=O)c1`, for which the fluorescence artifact activation is 0.04% (inactive).

As to `COC(=O)c1sccc1Oc1ccc(Cl)cc1N1C(=O)CCC1=O`, the fluorescence artifact activation is 0.03% (inactive).

As for `CCCCCOc1ccc(CN2CCOCC2)cc1Cl`, the fluorescence artifact activation is 25.8% (active).

Turning to `CC1(C)CC(N2CCCC2)=CC(=[N+]2CCCCC2)C1`, the fluorescence artifact activation was 2.5% (inactive).

In the case of `COc1ccc(OC)c(/C=C2\N=C(c3ccccc3)OC2=O)c1`, the fluorescence artifact activation is 8.78% (inactive).

`O=[N+]([O-])c1cc(-c2nc(-c3ccncc3)no2)ccc1Cl`: the fluorescence artifact activation was -0.06% (inactive).

Take `CN1CCC/C1=C1/C(=O)N(c2ccccc2)N=C1NC(=O)Nc1cccc(Cl)c1`: the fluorescence artifact activation is 0.05% (inactive).

`O=C1/C(=C/c2ccc(Br)cc2)Oc2cc(O)ccc21`: the fluorescence artifact activation is 17.9% (active).

Consider `CCN(CC)c1ccc2cc(-c3nc4ccccc4n3C)c(=O)oc2c1`, for which the fluorescence artifact activation was 0.12% (inactive).

Values taken from PubChem BioAssay AID504382 (The Scripps Research Institute Molecular Screening Center, 2011).
